Measurements collected from several papers.
Each line is one published result; the experiments were not run side by side.
Read-out: enzyme activity
Mode: inhibitor
CDK2 with cyclin A: Cyclin-dependent kinase 2, with cyclin A (CDK2, Homo sapiens, UniProt P24941)
CDK2 with cyclin E2: Cyclin-dependent kinase 2, with cyclin E2 (CDK2, Homo sapiens, UniProt P24941)
CDK2 with cyclin E: Cyclin-dependent kinase 2, with cyclin E (CDK2, Homo sapiens, UniProt P24941)

| SMILES | target | test | setting | remaining activity |
| --- | --- | --- | --- | --- |
| Cc1ccc(Nc2nccc(N(C)c3ccc4c(C)n(C)nc4c3)n2)cc1S(N)(=O)=O | CDK2 with cyclin A |  | 0.5 µM | 96.1% |
| CC(C)(O)[C@H]1CC[C@H](Nc2ccc3ncc(-c4cccc(C(F)(F)F)c4)n3n2)CC1 | CDK2 with cyclin A |  | 1 µM | 96.9% |
| CC(C)(C)c1nc2c(s1)c1nc(N)ncc1c1ccc(NS(=O)(=O)c3c(F)cccc3F)c(F)c12 | Cyclin-dependent kinase 2, with cyclin A2 (CDK2, Homo sapiens, UniProt P24941) | radiometric | 1 µM | 70% |
| O=C(Nc1cnn(-c2csc(C(=O)NC3COC3)c2)c1)Nc1ccccc1Cl | CDK2 with cyclin E2 |  | 5 µM | 107% |
| Nc1nc(Nc2ccccc2)sc1C(=O)c1c(F)cccc1F | CDK2 with cyclin A |  | 10 µM | 2% |
| Cc1sc(C(=O)NC2COC2)cc1-n1cc(NC(=O)Nc2c(F)cccc2Cl)cn1 | CDK2 with cyclin E2 |  | 10 µM | 90.8% |
| COc1cc(Cl)c(C(=O)N[C@@H](CN[C@H]2CC[C@@H](N)CC2)Cc2ccc(C#N)cc2)cc1-c1ccc(CN[C@H](C)c2ccc(C)cc2)o1 | CDK2 with cyclin E |  | 1 µM | 90% |
| FC(F)c1nc2ccccc2n1-c1nc(N2CCOCC2)nc(N2CCOCC2)n1 | CDK2 with cyclin A |  | 10 µM | 77% |
| CC(C)(C)C(=O)c1sc(NC2CCCCC2)nc1N | CDK2 with cyclin A |  | 10 µM | 13% |
| Cc1cnc(NC2CCOCC2)nc1-n1cnc(C(=O)NC(CN)c2cc(F)cc(Cl)c2)c1 (centres unmarked) | CDK2 with cyclin A | radiometric | 1 µM | 3% |
| Oc1cccc(-c2nc(N3CCOCC3)c3oc4ncccc4c3n2)c1 | CDK2 with cyclin A |  | 10 µM | 94% |
| CC(C)(C)c1nc(-c2cccc(NS(=O)(=O)c3c(F)cccc3F)c2F)c(-c2ccnc(N)n2)s1 | Cyclin-dependent kinase 2, with cyclin E1 (CDK2, Homo sapiens, UniProt P24941) | radiometric | 1 µM | 90% |
| O=C(Nc1cnn(-c2csc(C(=O)NC3COC3)c2)c1)Nc1c(F)cccc1Cl | CDK2 with cyclin E |  | 5 µM | 94.6% |
| COc1cc(Nc2cnc(C#N)c(O[C@H](C)CN(C)C)n2)ncc1-c1cnn(C)c1 | CDK2 with cyclin A | radiometric | 1 µM | 114% |
